Test results taken from ChEMBL document CHEMBL1130018, “Synthesis and anticonvulsant activities of 3,3-dialkyl- and 3-alkyl-3-benzyl-2-piperidinones (delta-valerolactams) and hexahydro-2H-azepin-2-ones (epsilon-caprolactams)” (J Med Chem, 1997).

How the values were obtained:
[1] = organism: Mus musculus; experiment: Anticonvulsant activity expressed as dose at which 50% of the mice were protected from tonic hindlimb seizures induced by maximal electroshock (MES); format: functional
Summary of the method: (§1)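 Mice were given at least four doses, with six animals per dose. Compound was dissolved in 30% polyethylene glycol and injected i.p. at 0.01 mL/g body weight. Challenge was pentylenetetrazole 85 mg/kg (clonic seizures) or maximal electroshock (tonic hindlimb extension). ED50 is the dose protecting 50%, with 95% fiducial limits.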

[2] = Neurotoxicity was evaluated by a rotarod test; format: toxicity; settings: mouse
Summary of the method: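 Mice were given at least four i.p. doses of compound in 30% polyethylene glycol at 0.01 mL/g, with six per dose, then tested on the rotorod. TD50 is the dose at which 50% failed, with 95% fiducial limits. Where these could not be calculated, the highest all-nontoxic dose and the lowest all-toxic dose are given instead.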

[3] = Protective Index (PI) determined as the ratio of toxic dose (TD50) and effective dose (ED50 (MES)); format: ADME; settings: mouse; read-out: PI
Summary of the method: (§2)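 The protective index was calculated as rotorod TD50 divided by the ED50 against PTZ- or MES-induced seizures. All values come from i.p. dosing in 30% polyethylene glycol in mice, six per dose.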

[4] = Protective Index (PI) determined as the ratio of toxic dose (TD50) and effective dose (ED50 (PTZ)); format: ADME; settings: mouse; read-out: PI; summary of the method: as §2
[5] = target: GABA-A receptor; anion channel; experiment: Ability to displace radioligand [35S]TBPS from Gamma-aminobutyric acid A receptor binding site in rat brain membranes; format: cell membranes
Summary of the method: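 Values are mean and range from duplicate experiments, each run in triplicate. For some lactams the values are mean ± SEM of three experiments run in triplicate. Read-out is IC50 (mM) for displacement of [35S]TBPS.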

[6] = tested on: Mus musculus; experiment: Anticonvulsant activity expressed as dose at which 50% of the mice were protected from clonic seizures induced by pentylenetetrazole (85 mg/Kg); format: functional; summary of the method: as §1
[7] = tested on: Mus musculus; experiment: Anticonvulsant activity expressed as dose at which 50% of the mice were protected from clonic seizures induced by pentylenetetrazole (85 mg/Kg); cytotoxicity observed at 300 mg/kg; format: functional
[8] = organism: Rattus norvegicus; experiment: Antagonism of compound (300 uM) induced potentiation of 3 uM GABA-mediated chloride currents in cultured rat hippocampal neurons; format: functional
Summary of the method: (§3)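 Whole-cell peak current evoked by 3 μM GABA, with test compound alone or with 3 mM α-isopropyl-α-methyl-γ-butyrolactone, in cultured rat hippocampal neurons. Each peak was normalized to the peak from 3 μM GABA alone on the same cell, with 100% meaning no change. Values are mean ± SEM over 5–14 cells. Alone vs plus antagonist was compared by Student's t test.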

[9] = target: GABA-A receptor; anion channel (Rattus norvegicus) (UniProt O09028+P15431+P18506+P18508+P19969+P20236+P23574+P23576+P28471+P28473+P30191+P62813+P63079+P63138+Q91ZM7+Q9ES14); experiment: Induced potentiation of 3 uM GABA-mediated chloride currents at 1 mM in the presence of 3 mM alpha-IMGBL (picrotoxin antagonist); format: functional; summary of the method: as §3
[10] = organism: Rattus norvegicus; experiment: Antagonism of compound (600 uM) induced potentiation of 3 uM GABA-mediated chloride currents in cultured rat hippocampal neurons; format: functional
Summary of the method: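 Cultured rat hippocampal neurons. Test compound was applied with 3 μM GABA, with and without α-isopropyl-α-methyl-γ-butyrolactone (3 mM). Peak current was normalized to the peak from 3 μM GABA alone on the same cell, where 100% means no change. Mean ± SEM over N cells; Student's t test compared compound alone with compound plus antagonist.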

[11] = organism: Rattus norvegicus; experiment: Antagonism of compound (200 uM) induced potentiation of 3 uM GABA-mediated chloride currents in cultured rat hippocampal neurons; format: functional; summary of the method: as §3
[12] = organism: Rattus norvegicus; experiment: Antagonism of compound (1 mM) induced potentiation of 3 uM GABA-mediated chloride currents in cultured rat hippocampal neurons; format: functional; summary of the method: as §3

**Q.** What does the source list for CCC1(C)CC(=O)NC1=O (configuration not stated) [ETHOSUXIMIDE]?
**A.** ED50 [1]: > 562 mg/kg; TD50 [2]: 378 mg/kg; selectivity ratio [3]: < 0.67; selectivity ratio [4]: 2.35

**Q.** With CCC1(C)CCCNC1=O (configuration not stated) as the molecule, how does the IC50 [5] read?
**A.** Its IC50 is 4.41 mM.

**Q.** And the ED50 [6]?
**A.** The ED50 was 168 mg/kg.

**Q.** What about the ED50 [1] of the same molecule?
**A.** The ED50 was 199 mg/kg.

**Q.** What about the TD50 [2] of the same molecule?
**A.** The TD50 was 378 mg/kg.

**Q.** What about the selectivity ratio [3] of the same molecule?
**A.** The selectivity ratio was 1.9.

**Q.** What about the selectivity ratio [4] of the same molecule?
**A.** The selectivity ratio was 2.25.

**Q.** For CCC1(CC)CCNC1=O, which selectivity ratio [3] is on record?
**A.** Its selectivity ratio is 1.49.

**Q.** What about the selectivity ratio [4] of the same molecule?
**A.** Its selectivity ratio is 5.65.

**Q.** With CC1(Cc2ccccc2)CCCNC1=O (configuration not stated) as the molecule, how does the IC50 [5] read?
**A.** The IC50 was 0.73 mM.

**Q.** And the ED50 [1]?
**A.** The ED50 was 50 mg/kg.

**Q.** And the TD50 [2]?
**A.** Its TD50 is 125 mg/kg.

**Q.** And the selectivity ratio [3]?
**A.** Its selectivity ratio is 2.5.

**Q.** And the selectivity ratio [4]?
**A.** Its selectivity ratio is 2.23.

**Q.** For CCC1CCCNC1=O (configuration not stated), which IC50 [5] is on record?
**A.** Its IC50 is 8.78 mM.

**Q.** What about the ED50 [6] of the same molecule?
**A.** Its ED50 is 297 mg/kg.

**Q.** What about the ED50 [1] of the same molecule?
**A.** The ED50 was 550 mg/kg.

**Q.** And the TD50 [2]?
**A.** The TD50 was > 325 mg/kg.

**Q.** And the selectivity ratio [3]?
**A.** The selectivity ratio was > 0.59.

**Q.** And the selectivity ratio [4]?
**A.** The selectivity ratio was > 1.09.

**Q.** With O=C1CCCCN1 as the molecule, how does the IC50 [5] read?
**A.** The IC50 was 197 mM.

**Q.** And the ED50 [1]?
**A.** Its ED50 is > 600 mg/kg.

**Q.** What about the TD50 [2] of the same molecule?
**A.** The TD50 was > 600 mg/kg.

**Q.** With CCCC(CCC)C(=O)O [VALPROIC ACID] as the molecule, how does the ED50 [1] read?
**A.** The ED50 was 206 mg/kg.

**Q.** For O=C1CCCCCN1 [CAPROLACTAM], which IC50 [5] is on record?
**A.** Its IC50 is 17.4 mM.

**Q.** And the ED50 [1]?
**A.** Its ED50 is > 300 mg/kg.

**Q.** And the TD50 [2]?
**A.** The TD50 was < 300 mg/kg.

**Q.** What about the selectivity ratio [3] of the same molecule?
**A.** Its selectivity ratio is < 1.

**Q.** What about the selectivity ratio [4] of the same molecule?
**A.** The selectivity ratio was < 1.

**Q.** What about the ED50 [7] of the same molecule?
**A.** The ED50 was > 300 mg/kg.

**Q.** With CCC1(Cc2ccccc2)CCCNC1=O (configuration not stated) as the molecule, how does the IC50 [5] read?
**A.** Its IC50 is 0.27 mM.

**Q.** And the ED50 [1]?
**A.** The ED50 was 70 mg/kg.

**Q.** And the Response [8]?
**A.** The Response was 138%.

**Q.** And the TD50 [2]?
**A.** Its TD50 is 103 mg/kg.

**Q.** And the selectivity ratio [3]?
**A.** The selectivity ratio was 1.47.

**Q.** And the selectivity ratio [4]?
**A.** The selectivity ratio was 1.69.

**Q.** And the Response [9]?
**A.** Its Response is 93%.

**Q.** With CCC1CCCCNC1=O (configuration not stated) as the molecule, how does the IC50 [5] read?
**A.** The IC50 was 3.2 mM.

**Q.** And the ED50 [6]?
**A.** Its ED50 is 210 mg/kg.

**Q.** What about the ED50 [1] of the same molecule?
**A.** The ED50 was 249 mg/kg.

**Q.** And the TD50 [2]?
**A.** The TD50 was 145 mg/kg.

**Q.** What about the selectivity ratio [3] of the same molecule?
**A.** The selectivity ratio was 0.58.

**Q.** And the selectivity ratio [4]?
**A.** The selectivity ratio was 0.69.

**Q.** What does the source list for O=C1NCCCC1Cc1ccccc1 (configuration not stated)?
**A.** IC50 [5]: 1.44 mM; ED50 [6]: 82 mg/kg; ED50 [1]: 41 mg/kg; TD50 [2]: 289 mg/kg; selectivity ratio [3]: 7.05; selectivity ratio [4]: 3.52

**Q.** Which results are given for CCC1(c2ccccc2)C(=O)NC(=O)NC1=O [PHENOBARBITAL]?
**A.** ED50 [1]: 17 mg/kg; TD50 [2]: 88 mg/kg; selectivity ratio [3]: 5.18; selectivity ratio [4]: 4

**Q.** What does the source list for CCC1(Cc2ccccc2)CCCCNC1=O (configuration not stated)?
**A.** IC50 [5]: 0.09 mM; ED50 [6]: > 100 mg/kg; ED50 [1]: > 100 mg/kg; Response [10]: 128%; TD50 [2]: > 100 mg/kg; Response [9]: 107%

**Q.** What does the source list for CC1CCCNC1=O (configuration not stated)?
**A.** IC50 [5]: 27.7 mM; TD50 [2]: > 600 mg/kg

**Q.** Which IC50 [5] does the source give for CCC1(CC)CCCCNC1=O here?
**A.** Its IC50 is 0.38 mM.

**Q.** What about the ED50 [6] of the same molecule?
**A.** The ED50 was 226 mg/kg.

**Q.** And the ED50 [1]?
**A.** Its ED50 is 178 mg/kg.

**Q.** And the Response [11]?
**A.** The Response was 117%.

**Q.** And the TD50 [2]?
**A.** The TD50 was 131 mg/kg.

**Q.** What about the selectivity ratio [3] of the same molecule?
**A.** Its selectivity ratio is 0.74.

**Q.** What about the selectivity ratio [4] of the same molecule?
**A.** The selectivity ratio was 0.58.

**Q.** And the Response [9]?
**A.** The Response was 105%.

**Q.** For O=C1NCCC1Cc1ccccc1 (configuration not stated), which selectivity ratio [3] is on record?
**A.** The selectivity ratio was 3.51.

**Q.** And the selectivity ratio [4]?
**A.** The selectivity ratio was 2.03.

**Q.** With CCC1(CC)CCCNC1=O as the molecule, how does the IC50 [5] read?
**A.** The IC50 was 1.31 mM.

**Q.** And the ED50 [6]?
**A.** The ED50 was 37 mg/kg.

**Q.** And the ED50 [1]?
**A.** Its ED50 is 54 mg/kg.

**Q.** And the Response [12]?
**A.** Its Response is 142%.

**Q.** And the TD50 [2]?
**A.** The TD50 was 165 mg/kg.

**Q.** What about the selectivity ratio [3] of the same molecule?
**A.** The selectivity ratio was 3.06.

**Q.** And the selectivity ratio [4]?
**A.** The selectivity ratio was 4.46.

**Q.** What about the Response [9] of the same molecule?
**A.** The Response was 102%.
